A value given as a limit tells only on which side of the number the result lay.

Here are results for 37 compounds from ChEMBL document CHEMBL4020725, “Design and synthesis of novel xanthine derivatives as potent and selective A2B adenosine receptor antagonists for the treatment of chronic inflammatory airway diseases” (Eur J Med Chem, 2017).

The target in one assay is T1, Adenosine receptor A2b (Homo sapiens, UniProt P29275).
T1 sequence (P29275 whole entry): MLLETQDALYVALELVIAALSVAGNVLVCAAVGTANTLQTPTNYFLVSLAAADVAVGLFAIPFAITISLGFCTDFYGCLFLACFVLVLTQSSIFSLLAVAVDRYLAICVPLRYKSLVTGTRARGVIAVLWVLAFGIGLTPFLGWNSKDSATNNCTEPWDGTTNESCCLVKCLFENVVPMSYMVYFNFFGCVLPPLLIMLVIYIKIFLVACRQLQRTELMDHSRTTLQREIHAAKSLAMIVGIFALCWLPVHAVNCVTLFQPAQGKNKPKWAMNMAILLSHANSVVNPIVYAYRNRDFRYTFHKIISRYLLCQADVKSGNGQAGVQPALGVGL
The assay can be described thus: Displacement of [3H]-MRS-1754 from human adenosine A2B receptor expressed in HEK293 cell membranes after 90 mins. In a few lines: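 Membranes from HEK-293 cells stably expressing human A2B, ADA-treated, incubated with 1.6 nM [3H]-MRS-1754 in 50 mM Tris pH 6.5, 5 mM MgCl2, 1 mM EDTA, 1 U/ml ADA. Incubation 90 min at room temperature. Filtration; nonspecific binding with 100 µM NECA. Eight compound concentrations, each in triplicate; Ki derived by fitting.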
For orientation: Displacement assays read how much labelled ligand stays bound in the presence of the test substance.

Assay [1] addresses Adenosine receptor A2a (Homo sapiens) (UniProt P29274). The assay can be described thus: Displacement of [3H]-ZM241385 from human adenosine A2A receptor expressed in HEK293 cell membranes at 0.1 uM after 90 mins relative to control. An outline of the steps: (§1)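 Membranes from HEK-293 cells stably transfected with human A1, A2A or A3 receptor, pretreated with 1 U/ml ADA. Membranes are incubated 90 min at room temperature with gentle agitation. Tracer and buffer per receptor: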

In assay [2] the target is T2, Adenosine receptor A1 (Homo sapiens) (UniProt P30542).
T2 sequence (whole entry): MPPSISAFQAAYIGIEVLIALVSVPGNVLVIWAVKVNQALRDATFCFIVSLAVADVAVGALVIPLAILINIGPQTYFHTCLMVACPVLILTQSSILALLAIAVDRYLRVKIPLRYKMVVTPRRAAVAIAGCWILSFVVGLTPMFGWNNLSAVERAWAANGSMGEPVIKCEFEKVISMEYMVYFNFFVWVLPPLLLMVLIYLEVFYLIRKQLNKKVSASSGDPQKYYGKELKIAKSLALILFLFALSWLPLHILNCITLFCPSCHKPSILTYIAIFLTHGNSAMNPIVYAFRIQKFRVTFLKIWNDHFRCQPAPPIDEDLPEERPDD
The assay can be described thus: Displacement of [3H]-DPCPX from human adenosine A1 receptor expressed in HEK293 cell membranes at 0.1 uM after 90 mins relative to control. In a few lines:
as §1

Assay [3] deals with T3, Adenosine receptor A3 (Homo sapiens) (UniProt P0DMS8).
T3 sequence (whole entry): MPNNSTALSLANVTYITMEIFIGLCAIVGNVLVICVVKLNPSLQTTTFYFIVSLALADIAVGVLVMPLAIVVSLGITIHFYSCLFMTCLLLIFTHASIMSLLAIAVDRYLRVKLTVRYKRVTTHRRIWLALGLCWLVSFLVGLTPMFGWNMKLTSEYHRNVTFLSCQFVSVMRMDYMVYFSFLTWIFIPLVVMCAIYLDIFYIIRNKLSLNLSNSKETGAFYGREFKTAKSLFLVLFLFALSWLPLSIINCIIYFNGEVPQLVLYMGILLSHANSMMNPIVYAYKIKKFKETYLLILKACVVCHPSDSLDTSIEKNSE
The assay can be described thus: Displacement of [3H]-HEMADO from human adenosine A3 receptor expressed in HEK293 cell membranes at 1 uM after 90 mins relative to control. An outline of the steps:
as §1

Sequence of Adenosine receptor A2a (Homo sapiens) (P29274 whole entry): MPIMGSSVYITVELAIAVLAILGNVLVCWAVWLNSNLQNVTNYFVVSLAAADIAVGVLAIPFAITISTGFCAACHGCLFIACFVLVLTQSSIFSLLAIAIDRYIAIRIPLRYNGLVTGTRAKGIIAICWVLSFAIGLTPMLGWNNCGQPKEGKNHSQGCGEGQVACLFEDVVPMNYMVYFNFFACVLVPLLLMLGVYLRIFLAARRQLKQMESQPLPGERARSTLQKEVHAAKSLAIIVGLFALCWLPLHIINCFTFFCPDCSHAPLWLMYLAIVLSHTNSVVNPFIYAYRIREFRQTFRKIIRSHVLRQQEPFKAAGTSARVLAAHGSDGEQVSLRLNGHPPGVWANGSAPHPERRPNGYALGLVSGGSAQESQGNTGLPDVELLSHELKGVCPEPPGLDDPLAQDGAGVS

On to `CCCn1c(=O)c2[nH]c(-c3cnn(CC#Cc4cccc(C(=O)O)c4)c3)nc2n(CC)c1=O`, for which the inhibitory constant (Ki) (usually a dissociation constant, usually derived from enzyme kinetics or from competition with a known ligand) at Adenosine receptor A2b (read-out: Ki) is 190 nM.
`CCCn1c(=O)c2[nH]c(-c3cnn(CC#Cc4cccc(F)c4)c3)nc2n(CCC)c1=O`: the inhibition (as a rule, the share of the control response that was lost under treatment) in assay [1] came out at 64%; in assay [2] it was 87%; in assay [3], 0%. In addition, the Ki on Adenosine receptor A2b (read-out: Ki) was 6.7 nM.
Regarding `CCCn1c(=O)[nH]c2nc(-c3cnn(CC#Cc4cccc(C(F)(F)F)c4)c3)[nH]c2c1=O`, the figures for the inhibition in assay [1], in assay [2] and in assay [3] were 39%, 26% and 0%, respectively. The Ki at Adenosine receptor A2b (read-out: Ki) came out at 2.2 nM.
Consider `CCCn1c(=O)c2[nH]c(-c3cnn(CC#Cc4cccc(C(F)(F)F)c4)c3)nc2n(CCC)c1=O`, for which the inhibition stood at 64% in assay [1], 43% in assay [2] and 32% in assay [3]. Also, on Adenosine receptor A2b (read-out: Ki), the Ki stood at 4.9 nM.
Turning to `CCCn1c(=O)c2[nH]c(-c3cnn(CC#Cc4ccc(C#N)cc4)c3)nc2n(CCC)c1=O`, the inhibition was found to be 29% in assay [1], 14% in assay [2] and 14% in assay [3]. Further, at Adenosine receptor A2b (read-out: Ki), the Ki stood at 14 nM.
`CCCn1c(=O)c2[nH]c(-c3cnn(CC#Cc4ccc(C(F)(F)F)cc4)c3)nc2n(CC)c1=O`: the inhibition in assay [1] amounted to 21%; in assay [2], 66%; in assay [3] it was 14%. The Ki at Adenosine receptor A2b (read-out: Ki) amounted to 12 nM.
Regarding `CCCn1c(=O)c2[nH]c(-c3cnn(CC#Cc4ccc(C(=O)O)cc4)c3)nc2n(CCC)c1=O`, the inhibition in assay [1] worked out at 44%; in assay [2], 19%; in assay [3], 25%. Also, the Ki on Adenosine receptor A2b (read-out: Ki) came to 17.6 nM.
Take `CCCn1c(=O)c2[nH]c(-c3cc(OCC#Cc4ccc(F)cc4)no3)nc2n(CCC)c1=O`: the Ki on Adenosine receptor A2b (read-out: Ki) was 15 nM.
With `CCCn1c(=O)c2[nH]c(-c3cnn(CC#Cc4cccc(C)c4)c3)nc2n(CCC)c1=O`, the figures for the inhibition in assay [1], in assay [2] and in assay [3] were 55%, 57% and 9%, respectively. For the same compound, the Ki at Adenosine receptor A2b (read-out: Ki) turned out to be 5 nM.
`CCCn1c(=O)c2[nH]c(-c3cnn(CC#CCN4CCN(C)CC4)c3)nc2n(CCC)c1=O`: the results for the inhibition in assay [1], in assay [2] and in assay [3] were 73%, 55% and 79%, respectively. Besides, the Ki on Adenosine receptor A2b (read-out: Ki) was 83 nM.
As to `CCCn1c(=O)[nH]c2nc(-c3cnn(CC#Cc4cccc(F)c4)c3)[nH]c2c1=O`, the inhibition in assay [1] was 60%; in assay [2], 53%; in assay [3], 0%. Besides, on Adenosine receptor A2b (read-out: Ki), the Ki came to 3 nM.
For the compound `C#CCn1cc(-c2nc3c([nH]2)c(=O)n(CCC)c(=O)n3CCC)cn1`, the values for the inhibition in assay [1], in assay [2] and in assay [3] were 69%, 56% and 32%, respectively. Also, on Adenosine receptor A2b (read-out: Ki), the Ki amounted to 62 nM.
`CCCn1c(=O)c2[nH]c(-c3cc(OCC#Cc4cccc(C(F)(F)F)c4)n(C)n3)nc2n(CCC)c1=O`: the Ki result on Adenosine receptor A2b (hek293) was “Nd(Insoluble)”.
Take `CCCn1c(=O)c2[nH]c(-c3cnn(CC#Cc4ccc(F)cc4)c3)nc2n(CC)c1=O`: the figures for the inhibition in assay [1], in assay [2] and in assay [3] were 56%, 92% and 33%, respectively. The Ki on Adenosine receptor A2b (read-out: Ki) is 7.3 nM.
Turning to `CCCn1c(=O)c2[nH]c(-c3cc(OCC#Cc4cccc(F)c4)no3)nc2n(CCC)c1=O`, the Ki at Adenosine receptor A2b (read-out: Ki) came to 55 nM.
Take `CCCn1c(=O)c2[nH]c(-c3cnn(CC#CCN(CC)CC)c3)nc2n(CCC)c1=O`: the results for the inhibition in assay [1], in assay [2] and in assay [3] were 59%, 71% and 69%, respectively. Besides, the Ki on Adenosine receptor A2b (read-out: Ki) turned out to be 200 nM.
As to `CCCn1c(=O)c2[nH]c(-c3cnn(CC#CCN4CCN(c5cccc(C(F)(F)F)c5)CC4)c3)nc2n(CCC)c1=O`, the figures for the inhibition in assay [1], in assay [2] and in assay [3] were 10%, 69% and 31%, respectively. On Adenosine receptor A2b (read-out: Ki), the Ki amounted to 12 nM.
Regarding `CCCn1c(=O)c2[nH]c(-c3cnn(CC#CC4(O)CCCCC4)c3)nc2n(CCC)c1=O`, the Ki on Adenosine receptor A2b (read-out: Ki) was found to be 100 nM.
As for `CCCn1c(=O)[nH]c2nc(-c3cnn(CC#Cc4cccc(OC(F)(F)F)c4)c3)[nH]c2c1=O`, the figures for the inhibition in assay [1], in assay [2] and in assay [3] were 33%, 14% and 0%, respectively. Besides, the Ki on Adenosine receptor A2b (read-out: Ki) is 2.8 nM.
In the case of `CCCn1c(=O)c2[nH]c(-c3cnn(CC#Cc4ccc(OC(F)(F)F)cc4)c3)nc2n(CC)c1=O`, the inhibition is 49% in assay [1], 84% in assay [2] and 32% in assay [3]. Besides, at Adenosine receptor A2b (read-out: Ki), the Ki was determined as 9.9 nM.
For the compound `CCCn1c(=O)[nH]c2nc(-c3cnn(CC#Cc4ccc(OC(F)(F)F)cc4)c3)[nH]c2c1=O`, the figures for the inhibition in assay [1], in assay [2] and in assay [3] were 46%, 88% and 17%, respectively. For the same compound, the Ki on Adenosine receptor A2b (read-out: Ki) amounted to 1.6 nM.
As for `CCCn1c(=O)c2[nH]c(-c3cnn(CC#Cc4ccc(C)cc4)c3)nc2n(CCC)c1=O`, the inhibition was found to be 33% in assay [1], 70% in assay [2] and 0% in assay [3]. On Adenosine receptor A2b (read-out: Ki), the Ki was 6.5 nM.
For `CCCn1c(=O)c2[nH]c(-c3ccc(OCC#Cc4ccc(F)cc4)cc3)nc2n(CCC)c1=O`, the Ki result on Adenosine receptor A2b (hek293) is recorded as “Nd(Insoluble)”.
Still for that read-out and setting: with `CCCn1c(=O)c2[nH]c(-c3cc(OCC#Cc4ccc(C(F)(F)F)cc4)no3)nc2n(CCC)c1=O` the entry was “Nd(Insoluble)”.
For `CCCn1c(=O)c2[nH]c(-c3cnn(CC#Cc4ccc(C(F)(F)F)cc4)c3)nc2n(CCC)c1=O`, the inhibition in assay [1] came to 30%; in assay [2], 84%; in assay [3], 12%. Besides, on Adenosine receptor A2b (read-out: Ki), the Ki was determined as 1.5 nM.
On to `CCCn1c(=O)c2[nH]c(-c3cnn(CC#Cc4cccc(OC)c4)c3)nc2n(CCC)c1=O`, for which the values for the inhibition in assay [1], in assay [2] and in assay [3] were 74%, 57% and 21%, respectively. The Ki at Adenosine receptor A2b (read-out: Ki) was found to be 6.3 nM.
In the case of `CCCn1c(=O)c2[nH]c(-c3cc(OCC#Cc4cccc(C(F)(F)F)c4)no3)nc2n(CCC)c1=O`, the Ki on Adenosine receptor A2b (read-out: Ki) was above 600 nM.
In the case of `CCCn1c(=O)c2[nH]c(-c3cnn(CC#CC4(O)CCCC4)c3)nc2n(CCC)c1=O`, the Ki on Adenosine receptor A2b (read-out: Ki) was 79 nM.
Regarding `CC#CCn1cc(-c2nc3c([nH]2)c(=O)n(CCC)c(=O)n3CCC)cn1`, the inhibition in assay [1] worked out at 60%; in assay [2], 42%. Besides, the Ki at Adenosine receptor A2b (read-out: Ki) is 23 nM.
As for `CCCn1c(=O)c2[nH]c(-c3cc(OCC#Cc4cccc(OC(F)(F)F)c4)no3)nc2n(CCC)c1=O`, the Ki on Adenosine receptor A2b (read-out: Ki) was above 600 nM.
For the compound `CCCn1c(=O)c2[nH]c(-c3ccc(OCC#Cc4ccc(OC(F)(F)F)cc4)cc3)nc2n(CCC)c1=O`, the Ki at Adenosine receptor A2b (read-out: Ki) is above 600 nM.
In the case of `CCCn1c(=O)c2[nH]c(-c3ccc(OCC#Cc4ccc(C(F)(F)F)cc4)cc3)nc2n(CCC)c1=O`, at Adenosine receptor A2b (hek293), the Ki entry was “Nd(Insoluble)”.
Regarding `CCCn1c(=O)c2[nH]c(-c3cnn(CC#Cc4ccc(C(=O)O)cc4)c3)nc2n(CC)c1=O`, on Adenosine receptor A2b (read-out: Ki), the Ki was found to be 130 nM.
`CCCn1c(=O)c2[nH]c(-c3cc(OCC#Cc4ccc(OC(F)(F)F)cc4)n(C)n3)nc2n(CCC)c1=O`: at Adenosine receptor A2b (hek293), the Ki entry is listed as “Nd(Insoluble)”.
Take `CCCn1c(=O)[nH]c2nc(-c3cnn(CC#Cc4cccc(C(=O)O)c4)c3)[nH]c2c1=O`: the Ki on Adenosine receptor A2b (read-out: Ki) was found to be 48 nM.
Still for that read-out and setting: with `CCCn1c(=O)c2[nH]c(-c3ccc(OCC#Cc4cccc(F)c4)cc3)nc2n(CCC)c1=O` the figure was above 1000 nM.
With `CCCn1c(=O)c2[nH]c(-c3ccc(OCC#Cc4cccc(OC(F)(F)F)c4)cc3)nc2n(CCC)c1=O`, the Ki entry on Adenosine receptor A2b (hek293) is recorded as “Nd(Insoluble)”.
